Active and inactive are the calls of the source. No cut-off for these calls is given here.
What was measured:
[1] = Inhibition of self-mediated amyloid beta (1 to 42) aggregation at 20 uM after 48 hrs by thioflavin T fluorescence assay
Procedure, shortened: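 HFIP-pretreated Abeta1-42 resolubilized in 50 mM phosphate buffer pH 7.4, then incubated at 37 °C for 48 h (final peptide 50 µM) with or without compound at 20 µM. Samples diluted into 50 mM glycine-NaOH pH 8.0 containing thioflavin T. Fluorescence scanned 300 s (ex 450, em 485 nm). Plateau values averaged after subtracting thioflavin T background.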

Acetylcholinesterase = Acetylcholinesterase (Electrophorus electricus, UniProt O42275); test: Inhibition of electric eel AChE using […] as substrate preincubated for 15 mins by Ellman's method
Chain of Acetylcholinesterase (O42275 whole entry): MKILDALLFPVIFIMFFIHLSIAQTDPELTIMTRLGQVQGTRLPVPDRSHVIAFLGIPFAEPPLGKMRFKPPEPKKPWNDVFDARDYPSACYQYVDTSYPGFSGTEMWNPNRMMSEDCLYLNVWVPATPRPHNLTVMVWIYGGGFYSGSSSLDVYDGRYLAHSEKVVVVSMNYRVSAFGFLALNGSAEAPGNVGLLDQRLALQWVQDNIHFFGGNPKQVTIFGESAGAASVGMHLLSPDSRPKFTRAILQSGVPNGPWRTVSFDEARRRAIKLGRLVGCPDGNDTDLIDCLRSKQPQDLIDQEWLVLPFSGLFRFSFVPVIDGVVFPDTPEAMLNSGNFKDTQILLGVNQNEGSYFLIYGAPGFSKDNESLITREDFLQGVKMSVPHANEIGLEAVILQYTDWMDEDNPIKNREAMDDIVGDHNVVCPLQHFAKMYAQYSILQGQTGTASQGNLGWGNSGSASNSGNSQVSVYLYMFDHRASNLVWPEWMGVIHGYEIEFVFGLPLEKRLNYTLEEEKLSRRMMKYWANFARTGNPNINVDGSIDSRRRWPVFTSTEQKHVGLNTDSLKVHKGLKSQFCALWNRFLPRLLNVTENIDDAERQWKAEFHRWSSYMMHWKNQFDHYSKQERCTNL

[2] = Antioxidant activity assessed as trolox equivalent of […]-induced radical scavenging activity at 0.5 to 10 uM measured every 60 sec for 4 hrs by ORAC fluorescence assay relative to trolox; format: functional
Procedure, shortened: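 ORAC-FL in 75 mM phosphate buffer pH 7.4. Sample and fluorescein (300 nM final) preincubated 10 min at 37 °C, then AAPH added (12 mM final). Fluorescence read every 60 s for 4 h (ex 485, em 535 nm). Trolox standard 1–10 µM final; samples 0.5–10 µM. Blank without antioxidant run each assay, curves normalized to it. Fourfold mixtures, at least four independent runs. Expressed as µM Trolox equivalent per µM compound.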

Butyrylcholinesterase [3] = molecular target: T1, Butyrylcholinesterase (Equus caballus, UniProt Q9N1N9); test: Inhibition of equine serum BuChE using […] as substrate preincubated for 15 mins by Ellman's method
T1 sequence (Q9N1N9 whole entry): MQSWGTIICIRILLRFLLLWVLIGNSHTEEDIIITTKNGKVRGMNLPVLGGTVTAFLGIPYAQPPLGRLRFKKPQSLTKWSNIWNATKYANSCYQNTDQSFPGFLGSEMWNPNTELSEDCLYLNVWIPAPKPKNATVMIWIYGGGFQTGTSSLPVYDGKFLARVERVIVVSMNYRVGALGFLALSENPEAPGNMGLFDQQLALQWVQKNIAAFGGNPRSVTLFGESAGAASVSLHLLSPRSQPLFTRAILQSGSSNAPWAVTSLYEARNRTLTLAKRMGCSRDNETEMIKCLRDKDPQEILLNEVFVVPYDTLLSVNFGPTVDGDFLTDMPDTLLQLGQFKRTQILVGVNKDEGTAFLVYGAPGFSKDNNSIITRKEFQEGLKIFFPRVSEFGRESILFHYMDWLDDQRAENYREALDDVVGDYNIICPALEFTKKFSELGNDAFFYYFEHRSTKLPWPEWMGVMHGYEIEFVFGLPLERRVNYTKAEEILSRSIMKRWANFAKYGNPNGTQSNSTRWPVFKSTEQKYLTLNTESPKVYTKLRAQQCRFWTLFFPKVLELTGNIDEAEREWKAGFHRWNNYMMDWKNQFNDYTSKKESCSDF

Butyrylcholinesterase [4] = molecular target: T1, Butyrylcholinesterase; test: Inhibition of equine serum BuChE using butyrylthiocholine chloride as substrate preincubated for 15 mins by Ellman's method
[5] = Selectivity ratio of IC50 for equine serum BuChE to IC50 for electric eel AChE
Procedure, shortened: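 Ellman assay in 0.1 M KH₂PO₄/K₂HPO₄ buffer, pH 8.0, with electric eel AChE or equine serum BuChE (2.0 units/ml solutions) and DTNB. Compounds dissolved in DMSO, diluted in buffer, and preincubated with enzyme for 15 min at 37 °C before substrate was added. A412 was read at 1 min intervals at 37 °C. Ratio calculated as IC50(BuChE)/IC50(AChE).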

[6] = molecular target: Acetylcholinesterase (Electrophorus electricus) (UniProt O42275); test: Mixed type inhibition of electric eel AChE using acetylcholine chloride as substrate by Lineweaver-Burk reciprocal plot analysis
Chain of Acetylcholinesterase (Electrophorus electricus) (O42275 24-633 limits assumed): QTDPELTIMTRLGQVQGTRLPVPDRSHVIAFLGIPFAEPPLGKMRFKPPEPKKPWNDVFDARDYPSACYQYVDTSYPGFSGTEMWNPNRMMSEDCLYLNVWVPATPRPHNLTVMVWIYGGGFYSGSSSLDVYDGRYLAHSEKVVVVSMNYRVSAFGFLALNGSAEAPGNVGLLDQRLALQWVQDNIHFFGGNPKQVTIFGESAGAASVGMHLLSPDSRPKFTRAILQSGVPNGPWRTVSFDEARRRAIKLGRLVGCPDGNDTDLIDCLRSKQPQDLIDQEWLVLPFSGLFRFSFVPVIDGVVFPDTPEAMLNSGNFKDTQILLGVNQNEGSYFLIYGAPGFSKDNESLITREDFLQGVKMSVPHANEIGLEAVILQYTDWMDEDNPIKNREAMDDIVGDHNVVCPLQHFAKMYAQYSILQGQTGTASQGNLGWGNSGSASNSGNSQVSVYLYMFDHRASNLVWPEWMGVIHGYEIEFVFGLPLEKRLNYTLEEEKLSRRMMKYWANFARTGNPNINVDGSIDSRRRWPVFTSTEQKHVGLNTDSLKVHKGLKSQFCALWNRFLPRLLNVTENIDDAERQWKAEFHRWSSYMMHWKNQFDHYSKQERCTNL
Procedure, shortened: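 Enzyme in 0.1 M potassium phosphate pH 8.0 with DTNB. Compound preincubated with enzyme at 37 °C for 15 min, then acetylcholine substrate added. Absorbance read at 412 nm. Reciprocal plots of 1/V versus 1/[S]. Slopes replotted against inhibitor concentration by weighted analysis. Ki taken as the replot intercept divided by the replot slope.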

`COc1cc(/C=C/C(=O)O)ccc1O` [FERULATE] showed an inhibition [1] of 6.1%, an IC50 (Acetylcholinesterase) greater than 100 µM and a Ratio [2] of 3.13.
Work on `COc1ccc2cc3[n+](cc2c1OCCCOc1ccccc1O)CCc1cc2c(cc1-3)OCO2` yielded an inhibition [1] of 83.5%, an IC50 (Acetylcholinesterase) of 0.49 µM and a Ratio [2] of 3.41. For the same compound, the IC50 (Butyrylcholinesterase [3]) was 1.3 µM, the IC50 (Butyrylcholinesterase [4]) was 1.74 µM and the Ratio IC50 [5] was 3.55.
Work on `COc1ccc2cc3[n+](cc2c1OCCCCOc1ccccc1)CCc1cc2c(cc1-3)OCO2` yielded an inhibition [1] of 57.4%.
For `COc1ccc2cc3[n+](cc2c1OCCCOc1cccc(O)c1)CCc1cc2c(cc1-3)OCO2`, the inhibition [1] was 85.9%, the IC50 (Acetylcholinesterase) was 0.628 µM and the Ratio [2] was 5.31. For the same compound, the IC50 (Butyrylcholinesterase [3]) was 0.898 µM, the IC50 (Butyrylcholinesterase [4]) was 1.13 µM and the Ratio IC50 [5] was 1.8.
Work on `COc1ccc2cc3[n+](cc2c1OCCCCOc1cccc(O)c1)CCc1cc2c(cc1-3)OCO2` yielded an inhibition [1] of 72.8%, an IC50 (Acetylcholinesterase) of 0.547 µM and a Ratio [2] of 5.3. The IC50 (Butyrylcholinesterase [3]) was 1.92 µM, the IC50 (Butyrylcholinesterase [4]) was 2.4 µM and the Ratio IC50 [5] was 4.39.
`COc1ccc2cc3[n+](cc2c1OCCCCOc1ccc(O)cc1)CCc1cc2c(cc1-3)OCO2` gave an inhibition [1] of 86.6%, an IC50 (Acetylcholinesterase) of 0.304 µM and a Ratio [2] of 6.45. It also gave an IC50 (Butyrylcholinesterase [3]) of 0.95 µM, an IC50 (Butyrylcholinesterase [4]) of 1.04 µM and a Ratio IC50 [5] of 3.42.
For `COc1cc(/C=C/C(=O)OCCCOc2c(OC)ccc3cc4[n+](cc23)CCc2cc3c(cc2-4)OCO3)ccc1O`, the inhibition [1] was 75.8%, the IC50 (Acetylcholinesterase) was 3.21 µM and the Ratio [2] was 3.43. The IC50 (Butyrylcholinesterase [3]) was 2.25 µM, the IC50 (Butyrylcholinesterase [4]) was 2.4 µM and the Ratio IC50 [5] was 0.75.
`COc1ccc2cc3[n+](cc2c1OCCCOc1ccc(O)cc1)CCc1cc2c(cc1-3)OCO2` showed an inhibition [1] of 92%, an IC50 (Acetylcholinesterase) of 0.46 µM and a Ratio [2] of 9.54. It also gave an IC50 (Butyrylcholinesterase [3]) of 1.66 µM, an IC50 (Butyrylcholinesterase [4]) of 2.06 µM and a Ratio IC50 [5] of 4.48.
For `COc1ccc2cc3[n+](cc2c1OCCC(=O)NCCc1c[nH]c2ccc(C)cc12)CCc1cc2c(cc1-3)OCO2`, the inhibition [1] was 75.8%, the IC50 (Acetylcholinesterase) was 1.42 µM and the Ratio [2] was 3.11. It also gave an IC50 (Butyrylcholinesterase [3]) of 1.79 µM, an IC50 (Butyrylcholinesterase [4]) of 1.96 µM and a Ratio IC50 [5] of 1.39.
`COc1ccc2cc3[n+](cc2c1OCCC(=O)NCCc1c[nH]c2ccccc12)CCc1cc2c(cc1-3)OCO2` gave an inhibition [1] of 82.8%, an IC50 (Acetylcholinesterase) of 1.11 µM and a Ratio [2] of 3.78. The IC50 (Butyrylcholinesterase [3]) was 1.46 µM and the IC50 (Butyrylcholinesterase [4]) was 1.64 µM.
Compound `COc1ccc2cc3[n+](cc2c1OCCCCOc1ccccc1O)CCc1cc2c(cc1-3)OCO2` has an inhibition [1] of 84.5%, an IC50 (Acetylcholinesterase) of 0.123 µM and a Ratio [2] of 3.54. For the same compound, the IC50 (Butyrylcholinesterase [3]) was 1.74 µM, the IC50 (Butyrylcholinesterase [4]) was 2.09 µM and the Ratio IC50 [5] was 17. The inhibition [6] was “Active”.
For `COc1ccc2cc3[n+](cc2c1OC)CCc1cc2c(cc1-3)OCO2`, the inhibition [1] was 36.3%.
For `COc1ccc2[nH]cc(CCNC(=O)CCOc3c(OC)ccc4cc5[n+](cc34)CCc3cc4c(cc3-5)OCO4)c2c1`, the inhibition [1] was 79.5%, the IC50 (Acetylcholinesterase) was 1.44 µM and the Ratio [2] was 3.61. It also gave an IC50 (Butyrylcholinesterase [3]) of 2.49 µM, an IC50 (Butyrylcholinesterase [4]) of 2.72 µM and a Ratio IC50 [5] of 1.88.
With `COc1ccc2[nH]cc(CCNC(C)=O)c2c1` the Ratio [2] was 2.3.

Reference: ChEMBL document CHEMBL1926506, “Benzenediol-berberine hybrids: multifunctional agents for Alzheimer's disease” (Bioorg Med Chem, 2011)
